Data published in paper PMC4140444 (Drug Design, Development and Therapy, 2014).

How the values were obtained:
[1] = biological target: T1, CYP19 (a recombinant human aromatase) (Homo sapiens, UniProt P11511); experiment: Aromatase inhibition assay; assay type: biochemical; conditions: screened at 12.5 μM
T1 sequence (P11511 1-503): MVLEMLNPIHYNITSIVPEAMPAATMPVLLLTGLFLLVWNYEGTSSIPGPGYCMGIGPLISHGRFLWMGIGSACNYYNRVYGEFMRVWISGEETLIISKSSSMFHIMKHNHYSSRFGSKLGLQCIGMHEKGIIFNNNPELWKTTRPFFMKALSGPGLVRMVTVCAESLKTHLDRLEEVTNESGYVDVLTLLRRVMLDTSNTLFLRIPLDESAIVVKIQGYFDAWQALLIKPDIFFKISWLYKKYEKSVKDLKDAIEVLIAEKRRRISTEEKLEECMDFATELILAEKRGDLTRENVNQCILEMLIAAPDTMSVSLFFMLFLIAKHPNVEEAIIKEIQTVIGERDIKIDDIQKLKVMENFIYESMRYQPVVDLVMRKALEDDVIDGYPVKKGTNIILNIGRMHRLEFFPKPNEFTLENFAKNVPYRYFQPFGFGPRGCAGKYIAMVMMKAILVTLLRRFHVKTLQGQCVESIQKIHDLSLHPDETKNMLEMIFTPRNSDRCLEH

[2] = Cytotoxicity, MTT assay on normal embryonic lung cells; assay type: cell-based; conditions: human, MRC-5 normal embryonic lung cells
Method in brief: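 MRC-5 cells grown in DMEM with 10% fetal bovine serum and 100 U/mL penicillin–streptomycin, seeded at 5×10³–2×10⁴ cells/well, then held 24 h at 37°C in 5% CO2. Serial dilutions of test compound added in an equal volume of medium, with doxorubicin (positive) and DMSO (negative) controls, for 48 h. MTT applied for 2–4 h; formazan dissolved in DMSO with sonication; read at 550 nm against a 650 nm reference. IC50 is the concentration giving 50% growth inhibition versus the DMSO control.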

[3] = test system: human breast cancer MCF-7 cell line; conditions: cited from earlier work

Aromatase inhibitory activity (IC50 column, activity class) [1]	SMILES	IC50 at 48 h [2]	Cytotoxic activity against MCF-7 [3]
	COc1cccc2c1C(=O)c1c(O)c3c(c(O)c1C2=O)C[C@@](O)(C(=O)CO)C[C@@H]3O[C@H]1C[C@H](N)[C@H](O)[C@H](C)O1 [Doxorubicin]	> 50 µg/mL	
Inactive ^b	O=c1[nH]cc(I)c(=O)[nH]1 [Compound 3, 5-iodouracil]	> 50 µg/mL	
Inactive ^b	O=c1[nH]cc([N+](=O)[O-])c(=O)[nH]1 [Compound 2, 5-nitrouracil]	> 50 µg/mL	

SMILES	Aromatase inhibitory activity (IC50 column, activity class) [1]	IC50 at 48 h [2]	Cytotoxic activity against MCF-7 [3]
Oc1cccc2cccnc12 [Compound 1, 8-hydroxyquinoline]	Inactive ^b	6.27 ± 0.58 µM	substantial cytotoxic activity
